Source: PubChem BioAssay (Broad Institute)
KDM4C inh – inhibitors of GASC-1 (KDM4C) histone demethylase, primary screen, biochemical, single concentration HTS. GST-KDM4C 2-372, H3K9me3 peptide, LANCE TR-FRET. inhibition, % at 12.5 µM. Lysine-specific demethylase 4C (Homo sapiens), Q9H3R0. actives 0.15% (n = 96,000);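 active = mean replicate inhibition above about 25%, with at least 55% of replicates also reaching it, limit read from the data, passing the limit was not always enough; inconclusive = only one of those two conditions met; inactive = neither condition met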
Target sequence (Q9H3R0 2-372 limits assumed): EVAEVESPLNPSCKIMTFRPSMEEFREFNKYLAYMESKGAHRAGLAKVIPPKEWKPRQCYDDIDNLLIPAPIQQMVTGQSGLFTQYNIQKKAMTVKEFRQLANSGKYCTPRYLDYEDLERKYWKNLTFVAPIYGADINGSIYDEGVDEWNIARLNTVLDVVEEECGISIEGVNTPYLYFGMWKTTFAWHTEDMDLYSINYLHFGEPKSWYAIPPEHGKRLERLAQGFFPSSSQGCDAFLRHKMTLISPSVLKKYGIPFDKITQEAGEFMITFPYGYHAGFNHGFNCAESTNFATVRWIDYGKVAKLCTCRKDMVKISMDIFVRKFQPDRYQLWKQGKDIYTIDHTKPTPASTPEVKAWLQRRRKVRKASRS
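reagent = H3K9me3 peptide substrate, Fe(II), 2-oxoglutarate | system = GST-tagged GASC-1 (JMJD2C) catalytic fragment, aa 2-372 | amount = enzyme final amount 10 nM | read-out = Fall in 671/618 emission ratio as inhibition | medium = HEPES buffer, pH 7.5, plus ascorbate | schedule = 30 min reaction, 60 min detection, RT | measured by = LANCE TR-FRET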
T cruzi growth-1 – T. cruzi intracellular proliferation inhibitors, primary screen, cell-based, beta-gal Tulahuen parasites, NIH3T3 host, luminescence; T. cruzi beta-gal in NIH3T3, GalScreen luminescence, 90 h; inhibition, % at 8.34 µM; actives 5.9% (n = 77,000); AID 624255, 2012;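 active = mean inhibition above about 93%, with at least 55% of replicates each passing it, limit read from the data, passing the limit was not always enough; inconclusive = only one of those two conditions holds; inactive = neither condition holds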
IDH1 mut inh – inhibitors of IDH1 R132H reductase, primary screen, biochemical, plate reader, single point; AID 624101, 2012; Isocitrate dehydrogenase [NADP] cytoplasmic (Homo sapiens), O75874; diaphorase/resazurin fluorescence, 60 min; inhibition, % at 10 µM; actives 0.18% (n = 70,000); in the data active = inhibition above about 34%; inconclusive = no clear call, values can overlap the other calls; inactive = below about 11%
Target sequence (O75874 whole entry R132H): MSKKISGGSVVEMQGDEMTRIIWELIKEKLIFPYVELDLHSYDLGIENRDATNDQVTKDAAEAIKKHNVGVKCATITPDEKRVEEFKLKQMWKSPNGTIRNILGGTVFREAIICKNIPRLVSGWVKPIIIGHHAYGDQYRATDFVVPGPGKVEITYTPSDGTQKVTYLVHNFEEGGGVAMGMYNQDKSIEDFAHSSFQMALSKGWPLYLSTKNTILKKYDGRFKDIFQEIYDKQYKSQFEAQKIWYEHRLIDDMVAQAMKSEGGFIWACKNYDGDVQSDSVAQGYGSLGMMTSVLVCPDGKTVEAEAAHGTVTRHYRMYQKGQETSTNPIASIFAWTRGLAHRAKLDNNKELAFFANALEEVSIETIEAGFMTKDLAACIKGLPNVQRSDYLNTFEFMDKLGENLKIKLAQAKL
Pf Dd2 growth – P. falciparum Dd2 growth inhibitors, primary screen, SYBR Green fluorescence, single dose replicates | 72 h; hits give low values | activity change, % at 10 µM | actives 2.3% (n = 94,000); in the data active = activity change below about -80%; inconclusive = no clear call, values can overlap the other calls
T cruzi growth-2 – T. cruzi intracellular proliferation inhibitors, confirmation, cell-based, NIH3T3 host, beta-gal parasite, luminescence, cherry-pick. shares compounds with T cruzi growth-1. T. cruzi beta-gal in NIH3T3, GalScreen luminescence, 90 h. inhibition, % at 8.35 µM. actives 72% (n = 5,600). AID 651739, 2012;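 active = mean replicate inhibition above about 95% and at least 55% of replicates individually reaching it, limit read from the data; inconclusive = only one of the two criteria is met; inactive = neither criterion is met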
T cruzi growth-3 – inhibitors of intracellular T. cruzi replication, confirmation, NIH3T3 host cells, beta-gal parasites, cherry-pick, set 2; shares compounds with T cruzi growth-1; T. cruzi beta-gal in NIH3T3, GalScreen luminescence, 90 h; inhibition, % at 2.09 µM; actives 21% (n = 5,600);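 active = mean inhibition above about 95%, with at least 55% of replicates also reaching it, limit read from the data; inconclusive = meets just one of the two conditions; inactive = meets neither condition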
3T3 cytotox – cytotoxicity in mouse NIH/3T3 fibroblasts, confirmation, cytotoxicity control for T. cruzi proliferation inhibitor project, cell-based, cherry-pick, single point. shares compounds with T cruzi growth-1. NIH/3T3 viability, CellTiter-Glo ATP luminescence, 90 h. cytotoxicity (signal decrease), % at 8.35 µM. actives 14% (n = 5,600). AID 651742, 2012;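 active = mean signal decrease across replicates above about 35% based on untreated-well scatter, with enough replicates individually passing, limit read from the data; inconclusive = no rule stated though some were filed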
3T3 cytotox 2 – NIH/3T3 fibroblast cytotoxicity, confirmation, cytotoxicity control, cell-based, cherry-pick, single point, set 2 | shares compounds with T cruzi growth-1 | NIH/3T3 viability, CellTiter-Glo ATP luminescence, 90 h | inhibition, % at 24.9 µM | actives 56% (n = 5,600);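 active = mean loss of cell viability signal at or above a set limit, and enough replicates individually reaching it; inconclusive = meets only the mean limit or only the replicate share; inactive = meets neither condition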
Each line names hits and unclear results; the compound was inactive in the other large screens (follow-up assays come after a bar, where shown). Shown are actives, neighbours in structure and some others; about 5.9% of the full set was active somewhere.

COc1ccc(C#Cc2ccc3c(c2)[C@H]2[C@H](CCN2C(=O)c2ccncc2)[C@H](CO)N3)cc1	T cruzi growth-1 101 (no result: IDH1 mut inh) | T cruzi growth-2 107 | T cruzi growth-3 inactive | 3T3 cytotox inactive | 3T3 cytotox 2 38
O=C(C[C@@H]1CC[C@@H]2[C@H](COC[C@@H](O)CN2C(=O)Nc2ccc(Cl)c(Cl)c2)O1)NCc1ccc(Cl)c(Cl)c1	T cruzi growth-1 109 (no result: IDH1 mut inh) | T cruzi growth-2 inactive | T cruzi growth-3 97 | 3T3 cytotox inactive | 3T3 cytotox 2 90
CN(C)c1ccc2c(c1)[C@H]1C[C@@H](CC(=O)N3CCc4ccccc4C3)O[C@@H](CO)[C@H]1O2	none
C[C@H](CO)N1C[C@H](C)[C@@H](CN(C)C(=O)C2CCCCC2)Oc2cc(C3=CCCCC3)ccc2S1(=O)=O	T cruzi growth-1 112.5 (no result: IDH1 mut inh) | T cruzi growth-2 110.0 | T cruzi growth-3 inactive | 3T3 cytotox inactive | 3T3 cytotox 2 104.9
CCCC#Cc1cnc2c(c1)C(=O)N([C@@H](C)CO)C[C@H](C)[C@@H](CN(C)Cc1ccc(F)cc1)O2	none
Cc1noc(C)c1NC(=O)N(C)C[C@H]1OCc2ccccc2-c2ccccc2C(=O)N([C@H](C)CO)C[C@H]1C	none
C[C@H]1CCCCO[C@H](CN(C)Cc2ccc(Cl)c(Cl)c2)[C@@H](C)CN([C@@H](C)CO)C(=O)c2cc(NC(=O)Nc3ccccc3)ccc2O1	none (no result: IDH1 mut inh)
CC(C)CC#Cc1ccc2c(c1)O[C@H](CN(C)C(=O)Nc1ccccc1F)[C@@H](C)CN([C@H](C)CO)S2(=O)=O	T cruzi growth-1 91.7 | T cruzi growth-2 107.4 | T cruzi growth-3 inactive | 3T3 cytotox inactive | 3T3 cytotox 2 67.8
O=S(=O)(c1cccs1)N1CCCCN2[C@@H](CO)[C@@H](c3ccc(Br)cc3)[C@@H]2C1	none (no result: IDH1 mut inh)
C[C@@H]1CN([C@H](C)CO)S(=O)(=O)c2ccc(C#CCN(C)C)cc2O[C@H]1CN(C)Cc1ccccc1F	T cruzi growth-1 110 | T cruzi growth-2 106 | T cruzi growth-3 inactive | 3T3 cytotox 61 | 3T3 cytotox 2 106
O=C(Nc1ccc(F)cc1)N1CCCCN2[C@H](CO)[C@@H](c3ccc(-c4ccccc4F)cc3)[C@@H]2C1	T cruzi growth-1 112.2 (no result: KDM4C inh, IDH1 mut inh) | T cruzi growth-2 100.6 | T cruzi growth-3 104.0 | 3T3 cytotox inactive | 3T3 cytotox 2 104.3
O=C(C[C@@H]1C[C@@H]2c3cc(NC(=O)c4ccc5c(c4)OCO5)ccc3O[C@@H]2[C@H](CO)O1)NCc1ccc(Cl)cc1	none
CO[C@H]1CN(C)C(=O)c2cc(NC(=O)c3ccccc3F)ccc2OC[C@H](C)N(C(=O)c2ccccc2F)C[C@@H]1C	none
COc1ccc(NC(=O)Nc2cccc3c2O[C@@H](CN(C)Cc2ccc(Cl)c(Cl)c2)[C@@H](C)CN([C@H](C)CO)C3=O)cc1	T cruzi growth-1 inconclusive (no result: KDM4C inh, IDH1 mut inh) | T cruzi growth-2 111 | T cruzi growth-3 inactive | 3T3 cytotox inactive | 3T3 cytotox 2 38
C[C@@H]1CN([C@H](C)CO)C(=O)c2cc(NS(=O)(=O)c3ccc(Cl)cc3)ccc2O[C@@H](C)CCCCO[C@H]1CN(C)C(=O)Nc1ccc2c(c1)OCO2	none (no result: T cruzi growth-1)
Cc1cccc(-c2nnc(SCC(=O)Nc3ccccc3F)o2)c1	none (no result: KDM4C inh, T cruzi growth-1, Pf Dd2 growth)
C[C@@H]1CCCCO[C@H](CN(C)Cc2ccc(C(F)(F)F)cc2)[C@H](C)CN([C@@H](C)CO)C(=O)c2cc(NC(=O)C3CCCCC3)ccc2O1	T cruzi growth-1 117.1 | T cruzi growth-2 102.2 | T cruzi growth-3 110.2 | 3T3 cytotox 57.1 | 3T3 cytotox 2 73.3
OC[C@@H]1[C@@H](c2ccc(/C=C/c3ccccc3)cc2)[C@@H]2CN(Cc3ccncc3)CCCCN12	T cruzi growth-1 inconclusive (no result: IDH1 mut inh) | T cruzi growth-2 99 | T cruzi growth-3 inactive | 3T3 cytotox inactive | 3T3 cytotox 2 106
CCCN(C)C[C@H]1Oc2cc(C#Cc3cccc(F)c3)ccc2S(=O)(=O)N([C@@H](C)CO)C[C@H]1C	T cruzi growth-1 108 (no result: Pf Dd2 growth) | T cruzi growth-2 102 | T cruzi growth-3 inactive | 3T3 cytotox inactive | 3T3 cytotox 2 103
O=C(Nc1ccc(F)cc1)N1CCCCN2[C@H](C1)[C@@H](c1ccc(C#CC3CC3)cc1)[C@@H]2CO	T cruzi growth-1 98.8 (no result: IDH1 mut inh) | T cruzi growth-2 101.2 | T cruzi growth-3 103.5 | 3T3 cytotox inactive | 3T3 cytotox 2 105.4
O=S(=O)(c1ccccc1)N1CCCCN2[C@@H](CO)[C@@H](c3ccc(C#Cc4cccnc4)cc3)[C@@H]2C1	T cruzi growth-1 113 (no result: IDH1 mut inh) | T cruzi growth-2 112 | T cruzi growth-3 107 | 3T3 cytotox inactive | 3T3 cytotox 2 91
CCCC#Cc1ccc2c(c1)O[C@@H](CN(C)C(=O)c1ccncc1)[C@H](C)CN([C@@H](C)CO)S2(=O)=O	none
CCCN(C)C[C@H]1Oc2cc(C#Cc3cccc(F)c3)ccc2S(=O)(=O)N([C@H](C)CO)C[C@H]1C	none (no result: Pf Dd2 growth)
C[C@H](CO)N1C[C@H](C)[C@@H](CN(C)C(=O)NC2CCCCC2)OCCCC[C@H](C)Oc2ccc(NC(=O)Nc3ccc(F)cc3)cc2C1=O	T cruzi growth-1 105.2 | T cruzi growth-2 102.5 | T cruzi growth-3 inactive | 3T3 cytotox inactive | 3T3 cytotox 2 inactive
CO[C@@H]1CN(C)C(=O)c2cc(NC(=O)c3ccccc3F)ccc2OC[C@@H](C)N(C(=O)c2ccccc2F)C[C@H]1C	T cruzi growth-1 inconclusive | T cruzi growth-2 inactive | T cruzi growth-3 inactive | 3T3 cytotox inactive | 3T3 cytotox 2 inactive
C[C@@H]1CCCCO[C@@H](CN(C)CC2CC2)[C@@H](C)CN([C@H](C)CO)C(=O)c2cc(NC(=O)Nc3ccc(F)cc3)ccc2O1	none
C/C=C/c1ccc2c(c1)O[C@@H](CN(C)Cc1ccncc1)[C@H](C)CN([C@H](C)CO)S2(=O)=O	T cruzi growth-1 102.4, IDH1 mut inh 43.1 | T cruzi growth-2 98.8 | T cruzi growth-3 103.6 | 3T3 cytotox inconclusive | 3T3 cytotox 2 69.0
